Assay: Toxicity liver stage against HepG2, at 10uM
Format: cell-based
Set-up: test concentration 10 uM, cell line HepG2-A16-CD81EGFP
Conditions: human, HepG2-A16-CD81EGFP cells; read-out: INHIBITION
Summary of the method: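 Uninfected HepG2-A16-CD81EGFP cells, 3 × 10^3 per well, 1536-well, plated on prespotted compound at 10 μM final, parasite-free screening media added to match infected plates; puromycin 10 μM positive, DMSO 0.5% negative; run in parallel with 48 h PbLuc assay at 37 °C, 5% CO2; viability by CellTiter-Glo luminescence, normalized to controls.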

| Compound | cytotoxicity at 10 µM [%] |
| --- | --- |
| N#Cc1cccc(CN2CCO[C@@H]3CNC[C@@H]32)c1 | 8.94 |
| CCN(Cc1ccc(-c2ccccn2)cc1)C1CCS(=O)(=O)C1 (stereo not given) | -9.25 |
| Cc1cnc(C2CCCN(C(=O)c3c[nH]c(=O)[nH]c3=O)C2)s1 (stereo not given) | -1.58 |
| CCc1ccccc1NC(=O)C1CN(C(C)=O)C1 | 8.49 |
| Cn1nccc1C(=O)NCCN1CCC(O)(c2ccc(F)cc2)CC1 | 1.09 |
| O=C(Nc1ccc(F)cc1)C1CCc2ccccc2N1 (stereo not given) | 2.4 |
| CC1c2cc(F)ccc2CCN1CCCS(=O)(=O)C(C)C (stereo not given) | 9.15 |
| CCNC(=O)C1CCCN(C(=O)Nc2ccc3c(c2)CCCN3C)C1 (stereo not given) | 13.6 |
| O=C(NC1(c2cccc(F)c2)CCOCC1)c1ccoc1 | -9.41 |
| Cc1cc(=O)n2nc(Oc3ccc(Cl)c(C)c3)sc2n1 | -19 |
| CC(C)(C)c1cc(NC(=O)CN(Cc2ccco2)Cc2cccs2)on1 | 11.2 |
| Cc1ccccc1CSc1nc(=O)n(CCO)c2c1CCC2 | 20.6 |
| O=C(CC1CSc2nccc(=O)n21)NCc1ccco1 (stereo not given) | -7.2 |
| CC1=N[C@@]2(CC[C@@H]3CN(Cc4ccccc4F)C[C@@H]32)C(=O)N1CC1CC1 | 1.47 |
| O=C(c1ccoc1)N1CC[C@@H]2O[C@@H](COCc3ccncc3)CC[C@@H]21 | -80.4 |
| CN(Cc1ccc(Cl)s1)C(=O)Cn1nc(-c2ccc(F)cc2)oc1=O | -20.4 |
| Cc1ccc2c(c1)C(=O)NCC1(CCN(C(=O)c3ccnn3C)CC1)O2 | -16.6 |
| Cn1nc2c(cc1=O)CN(Cc1nnc(C3CC3)o1)CC2 | 4.28 |
| Cc1nn(C)cc1S(=O)(=O)N[C@@H]1CCC[C@@H](N2CCCC2)[C@@H]1O | -3.02 |
| O=C(NCCn1nc(-n2cncn2)ccc1=O)c1ccccc1Br | -2.02 |
| CN(CC(=O)NCCC#N)C(c1ccccc1)c1ccccc1 | 6.51 |
| c1nnc(Nc2cncc(C3CCCN3)n2)s1 (stereo not given) | 3.58 |

| Compound | cytotoxicity at 10 µM [%] |
| --- | --- |
| CCCNC(=O)Cn1c(C)nn(C(C)(C)C)c1=O | 4.62 |
| COc1c(CNC2CCN(c3ccccn3)CC2)c(C(C)C)nn1C | -8.06 |
| CC(=O)N1CCN(C(=O)Nc2ccc(Cl)cc2)[C@H]2CS(=O)(=O)C[C@H]21 | 6.55 |
| CCn1nc(C)c(CNC(=O)NCC(C)(O)c2ccc(C)o2)c1C (stereo not given) | 10.5 |
| O=C(Cc1cccs1)N1CC(c2nc(-c3cnccn3)no2)C1 | -0.921 |
| CC(C)(C)OC(=O)N1CSC[C@@H]1C(=O)NCc1cccc(C#N)c1 | -5.88 |
| CCCc1cc(C(=O)N[C@@H]2CC[C@@H](N3CCOCC3)[C@@H]2O)no1 | -3.59 |
| O=C(c1ccccc1C(F)(F)F)N1CC[C@@H](N2CCC(O)CC2)[C@H](O)C1 | -2.49 |
| O=C(CCN1CCNCC1)N1CCC2(CC1)c1ccccc1CC2O (stereo not given) | -9.43 |
| COc1ccccc1OCC(=O)NCC(C)(O)c1ccccc1 (stereo not given) | -5.37 |
| CC(=O)N1CCC(CCNC(C)c2cc(F)cc(F)c2)CC1 (stereo not given) | -0.988 |
| COCc1noc(CN2CC(Cc3ccccc3)CC2=O)n1 (stereo not given) | -0.472 |
| Cn1ncc(N2CCOCC2)c(Cl)c1=O | -13.8 |
| O=C(O)c1c(-c2cncnc2)ncc2c1CCN(CC1CCOC1)C2 (stereo not given) | -102 |
| Cc1cc(C)n(CC2CCCCN2C(=O)c2ccsc2)n1 (stereo not given) | -10.3 |
| O=C(Nc1cc(Cl)ccc1Cl)NC1CCN(C2CCOC2)CC1 (stereo not given) | 6.8 |
| Cc1ccnc(C(NC(=O)c2ncoc2C)C2CC2)n1 (stereo not given) | 12.7 |
| CC1CCN(C(=O)CSCCN2CCOCC2)CC1 | 1.89 |
| O=C(O)c1cc(S(=O)(=O)Nc2cc(F)cc(F)c2)cc2c1OCCO2 | -12.6 |
| Cc1ccc(-c2nc(CC3CCN(C)CC3)no2)cc1N1CCNC1=O | -11.8 |
| FC(F)(F)COCCN1CCCC(c2noc(C3CC3)n2)C1 (stereo not given) | 3.3 |
| CCN(Cc1ccoc1)C(=O)NC1CCN(CC2CCCC2)CC1 | -6.11 |

| Compound | cytotoxicity at 10 µM [%] |
| --- | --- |
| O=C1COC2(CCN(CC3CCC3)CC2)CN1c1cncnc1 | -1.11 |
| CC(CN1CC[C@@H]2CCCC[C@@H]2C1)n1cnc2ccccc21 (stereo not given in full) | 7.16 |
| Cc1ccc2cc(C(=O)N3CCC(O)(C(F)(F)F)CC3)ccc2n1 | -54.7 |
| Cc1cc(C)cc(NCCC(=O)NC2CCCCC2)c1 | 7.61 |
| CN(Cc1noc(C2CC2)n1)C1CCN(Cc2ccncc2)C1 (stereo not given) | -10.6 |
| Cc1ccc(NC2CCN(C(=O)CCc3nccs3)CC2)nn1 | -9.93 |
| C[C@@H]1CN(C(=O)CCN2CCCC2)CC[C@@]1(O)C1CCC1 | -7.97 |
| Cc1ccc(CC(NC(=O)CN(C)C2CC2)c2ccccn2)cc1 (stereo not given) | 5.33 |
| O=C(CC1CC2(CCN(CC3CC3)CC2)c2ccccc21)NC1CCC1 (stereo not given) | -4.63 |
| O=C(NCC1CCCOC1)c1ccc(-c2ccccc2)[nH]c1=O (stereo not given) | -12.2 |
| CC(NC(=O)N(C)CCCOc1ccc(F)cc1)c1nncn1C (stereo not given) | 2.48 |
| CC(=O)N1CCC(NC(=O)N2CCN(c3cnccn3)CC2)CC1 | 6.47 |
| CC(C)N1CCC(O)(CNC(=O)CC2OCCc3ccccc32)CC1 (stereo not given) | 5.02 |
| Cc1cc(OC(F)F)c(C(=O)NCC(O)c2cccc(F)c2)s1 (stereo not given) | -4.3 |
| CC(C)c1ccn(C2(C(=O)O)CCN(c3cc(C(N)=O)ccn3)CC2)n1 | 1.71 |
| COCc1nc(C(=O)N2CCCC2Cn2cc(C)cn2)cs1 (stereo not given) | -1.36 |
| Cc1cc(-c2ccc(=O)n(CCNC(=O)C3CC3)n2)c(C)o1 | -10.2 |
| COc1cc(Br)c(CNC2CCCNC2=O)cc1OC (stereo not given) | 1.93 |
| Cc1nc(C)c(Cc2nc(C3CC3)n[nH]2)c(=O)[nH]1 | 2.39 |
| Cn1nnc2c1CCN(Cc1ccoc1)C2COCc1ccccc1 (stereo not given) | -138 |
| CCCN1CCN(C(=O)CCn2cccc2)CC1 | 6.14 |
| Cc1ccc2oc(C(=O)N3CCCC(n4ccnc4C)C3)cc2n1 (stereo not given) | -3.37 |

| Compound | cytotoxicity at 10 µM [%] |
| --- | --- |
| Cc1ccnc(CC(C)N(C)c2cc(CCN)nc(C)n2)c1 (stereo not given) | -48 |
| O=C(C1CC1)N1CCC2(COCc3cnc(N4CCOCC4)nc32)C1 (stereo not given) | 5.31 |
| COCc1noc(CN2C[C@H](NS(C)(=O)=O)[C@@H](C3CC3)C2)n1 | 1.67 |
| O=S(=O)(NCC1(O)CCOCC1)c1ccccc1Br | -5.93 |
| O=C(O)c1ccccc1CN1CCC(c2ccnc3ccnn23)CC1 | -37.8 |
| Clc1ccc(COCC2CCN(Cc3ccccn3)CC2)cc1 | 4.94 |
| CC(C)CC(O)C1CCN(Cc2ccc(N(C)C)nc2)CC1 (stereo not given) | 1.75 |
| O=C(NCC(O)c1ccc(Cl)c(F)c1)NC1CC=CC1 (stereo not given) | -2.41 |
| Cc1noc(C2CCCCN2C(=O)C2CCN(C(C)C)CC2)n1 (stereo not given) | -4.62 |
| CC(C)Oc1cccc(C(=O)C2CCCN(C(=O)c3ccnn3C)C2)c1 (stereo not given) | 1.3 |
| CCCc1noc(C2CC(=O)N(C(C)(C)C)C2)n1 (stereo not given) | 0.0198 |
| O=C(NC1CCN(CC2CCCC2)C1)N1CCC(OCC2CC2)CC1 (stereo not given) | 9.86 |
| CC(C)CNC(=O)CN(C)S(C)(=O)=O | 13.7 |
| COCC1CC2(CCN(Cc3ccccn3)CC2)CN1c1ncccn1 (stereo not given) | 14.4 |
| O=C1c2cccnc2OC(CN2CCOCC2)CN1Cc1cccs1 (stereo not given) | -3.35 |
| Cc1noc(CCCC(=O)NCC(c2ccco2)N2CCCC2)n1 (stereo not given) | -0.363 |
| Cc1cc(C(=O)N2C[C@H](C(C)C)[C@@H](N(C)C)C2)cs1 | -0.421 |
| NC(=O)c1ccc(N2CCCCC2)c(NC(=O)c2cc(Br)ccc2F)c1 | -12.9 |
| CCn1ccc2ccnc(CC3CN(C(=O)Cn4ccnc4C)C3)c21 | -5.87 |
| CCN(CC)C(=O)Cn1cc(C(=O)NCCc2scnc2C)nn1 | -4.47 |
| C=c1ccoc1=C1NN=C(CNC2CCCN(c3cccnn3)C2)O1 (stereo not given) | -9.48 |
| CN(C)c1cccc(C(=O)Nc2cnn(CC(N)=O)c2)c1 | 3.63 |

| Compound | cytotoxicity at 10 µM [%] |
| --- | --- |
| CCCNC(=O)CN(C)C1CCN(c2ccc(Cl)cc2)CC1 | 1.41 |
| CC(C)c1nc(CN(C)C(=O)c2ccccc2C2CCNC2)cs1 (stereo not given) | 4.46 |
| COc1ccc(C2CN(c3cc(C)ncn3)CCN2C(C)=O)cc1 (stereo not given) | 0.23 |
| CC(C(=O)NCc1ccnc(N2CCN(C)CC2)c1)S(C)(=O)=O (stereo not given) | -13.9 |
| Cc1ccc(CN2CC[C@@H]3OCCN(S(C)(=O)=O)[C@H]3CC2)s1 | 3.91 |
| CCC(O)CNC(=O)C1(N(C)Cc2ccccc2)Cc2ccccc2C1 (stereo not given) | 7.62 |
| Cc1nc2n(n1)CCN(S(=O)(=O)c1ccc(Cl)cc1)C2 | 5.76 |
| Cn1cc(CN2CC[C@@H]3[C@@H](CO[C@H]3CNC(=O)c3ccco3)C2)cn1 | -142 |
| COCCS(=O)(=O)NC(C)c1cccc(C)c1C (stereo not given) | 6.13 |
| CCS(=O)(=O)c1ncc(CN(C)Cc2ccccc2OC)n1CCOC | -2.23 |
| Cn1cccc1C(=O)N1CCC2(CC1)CC(N1CCOCC1)C2 | -8.25 |
| CC(=O)N1CC[C@@H]2O[C@@H](COCc3csc(C)n3)CC[C@@H]21 | -71.7 |
| CC(C)(O)c1cc(CC2(NCC3CCCCC3)COC2)no1 | 0.0962 |
| CCOCC1CN(S(=O)(=O)C2CC2)Cc2ncn(CC3CC3)c21 (stereo not given) | 4.44 |
| Cc1nc(N(C)C)nc(NCCc2cnccn2)c1C | -1.22 |
| CC(C)(C)NC(=O)CN1CCNCC1 | -143 |
| O=C(c1cscn1)N1CCC2(CC1)CN(c1ccccn1)CCO2 | -71 |
| Cc1cc(C)n(CCCNC(=O)C2CCCO2)n1 (stereo not given) | -11.5 |
| COCCCN1CC2(CCN(C(=O)c3ncc(F)cc3F)CC2)CC1=O | -3.94 |
| Cc1ccc2c(c1)N(C(=O)c1cc[nH]c(=O)c1)CC(C)O2 (stereo not given) | 2.71 |
| Cc1cccc(-n2nc(CC(C)C)nc2CCn2ccc(=O)[nH]c2=O)c1 | -3.7 |
| C[C@@H]1CN(C2CCCCC2)CC[C@@]1(O)C1CCOCC1 | -7.58 |
